In article PMC10633881 (ACS Omega, 2023):
Residues, ends and D or L forms follow the SMILES beside them. No end group written: not given here.

Tests used:
MCF-7 cells = experiment: Cell viability, CCK-8 method; format: cell-based, human; details: 10 μM peptide, 24 h, CCK8
Procedure, shortened: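 MCF-7 cells (MEM, 10% FBS, 37 °C, 5% CO2) were seeded at 5×10^3 cells/well in 96-well plates. After 24 h, the medium was removed and replaced with MEM containing peptide. After 24 h at 37 °C, viability was read by CCK-8.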

K562 cells [1] = experiment: Cell viability, CCK-8 method; format: cell-based, human; details: 10 μM peptide, 24 h, CCK8
Procedure, shortened: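 K562 cells (IMDM, 10% FBS, 37 °C, 5% CO2) were seeded at 5×10^3 cells/well in 96-well plates. After 24 h, IMDM containing peptide was added without removing the medium. After 24 h at 37 °C, viability was read by CCK-8.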

K562 cells [2] = experiment: LDH leakage assay; format: cell-based, human; details: 10 μM peptide, 24 h, serum-free medium
Procedure, shortened: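 K562 cells were seeded in 96-well plates for 24 h, then incubated 24 h with peptide in serum-free medium using a kit. Plates were spun at 400g for 5 min. Supernatant was mixed with LDH detection solution and shaken 30 min at room temperature, then read at 490 nm. Untreated wells = no leakage; LDH-releasing reagent = 100% leakage.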

Serum stability assay = format: in vitro ADME; details: peptide solution (10 mM), 37 °C, supernatant analysed by RP-HPLC
[3] = tested on: cancer cells and murine fibroblasts; details: read-out: antiproliferative activity IC50 values; against cancer cells and murine fibroblasts; cited from earlier work

Compound | anticancer activity in the preliminary screening, compared with F1, MCF-7 cells (MCF-7 cells) | anticancer activity in the preliminary screening, compared with F1, K562 cells (K562 cells [1]) | LDH leakage (cell membrane destruction) (K562 cells [2]) | peptide degraded after incubation in 10% serum for 1 h (Serum stability assay) | IC50 [3] [µM]
CCCCCCCCCC(=O)N[C@@H](Cc1ccccc1)C(=O)N[C@H](C(=O)NCC(=O)N[C@H](C(=O)N[C@@H](CC(C)C)C(=O)N[C@H](C(=O)N1CCC[C@H]1C(=O)N[C@@H](CC(C)C)C(=O)N[C@@H](C)C(=O)N[C@@H](CC(C)C)C(=O)NCC(=O)N[C@@H](C)C(=O)N[C@@H](CC(C)C)C(=O)N[C@H](C(=O)N[C@@H](CCCCN)C(=O)N[C@@H](CC(C)C)C(=O)N[C@@H](Cc1ccccc1)C(=O)N[C@@H](CCCCN)C(N)=O)[C@@H](C)O)[C@@H](C)CC)[C@@H](C)O)[C@@H](C)CC [A-10] (HELM PEPTIDE1{[CCCCCCCCCC(=O)[*:2]].F.I.G.T.L.I.P.L.A.L.G.A.L.T.K.L.F.K.[am]}$$$$V2.0) | strongest anticancer activity | strongest anticancer activity | stronger than that of F1 | hardly degraded | 
FIGTLIPLALGALTKLFK-NH2 [F1, Figainin 1, reference compound] |  |  | destroyed cell membranes |  | 10.5 to 13.7
